Measured values from ChEMBL document CHEMBL4819017 (Eur J Med Chem, 2021).

Tested on: not listed separately
Test: Metabolic stability in human liver microsomes assessed as parent compound remaining in presence of NADPH regenerating system at 0.5 uM measured after 15 mins by LC-MS/MS analysis
Format: ADME, Microsome
Conditions: read-out: Stabilty
How it was run: (§1)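 Human, mouse or rat liver microsomes at 0.5 mg/ml protein with compound at 0.5 µM and NADPH-regenerating system, 37 °C with shaking. Control wells contain 0.1 M potassium phosphate instead of the regenerating system. Reaction stopped with acetonitrile/0.1% formic acid, centrifuged, supernatant analyzed by LC-MS/MS. Result is percent parent compound remaining.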

remaining at 0.25 h, 0.5 µM | Compound
97% | COc1ncc2cc1NS(=O)(=O)c1cccc(c1)C(=O)NCc1cccc(c1)-c1ncnc3ccc-2cc13

Target: Phosphatidylinositol 4,5-bisphosphate 3-kinase catalytic subunit alpha isoform (Homo sapiens, UniProt P42336)
Sequence (P42336 whole entry, the tested form may be a part, canonical isoform): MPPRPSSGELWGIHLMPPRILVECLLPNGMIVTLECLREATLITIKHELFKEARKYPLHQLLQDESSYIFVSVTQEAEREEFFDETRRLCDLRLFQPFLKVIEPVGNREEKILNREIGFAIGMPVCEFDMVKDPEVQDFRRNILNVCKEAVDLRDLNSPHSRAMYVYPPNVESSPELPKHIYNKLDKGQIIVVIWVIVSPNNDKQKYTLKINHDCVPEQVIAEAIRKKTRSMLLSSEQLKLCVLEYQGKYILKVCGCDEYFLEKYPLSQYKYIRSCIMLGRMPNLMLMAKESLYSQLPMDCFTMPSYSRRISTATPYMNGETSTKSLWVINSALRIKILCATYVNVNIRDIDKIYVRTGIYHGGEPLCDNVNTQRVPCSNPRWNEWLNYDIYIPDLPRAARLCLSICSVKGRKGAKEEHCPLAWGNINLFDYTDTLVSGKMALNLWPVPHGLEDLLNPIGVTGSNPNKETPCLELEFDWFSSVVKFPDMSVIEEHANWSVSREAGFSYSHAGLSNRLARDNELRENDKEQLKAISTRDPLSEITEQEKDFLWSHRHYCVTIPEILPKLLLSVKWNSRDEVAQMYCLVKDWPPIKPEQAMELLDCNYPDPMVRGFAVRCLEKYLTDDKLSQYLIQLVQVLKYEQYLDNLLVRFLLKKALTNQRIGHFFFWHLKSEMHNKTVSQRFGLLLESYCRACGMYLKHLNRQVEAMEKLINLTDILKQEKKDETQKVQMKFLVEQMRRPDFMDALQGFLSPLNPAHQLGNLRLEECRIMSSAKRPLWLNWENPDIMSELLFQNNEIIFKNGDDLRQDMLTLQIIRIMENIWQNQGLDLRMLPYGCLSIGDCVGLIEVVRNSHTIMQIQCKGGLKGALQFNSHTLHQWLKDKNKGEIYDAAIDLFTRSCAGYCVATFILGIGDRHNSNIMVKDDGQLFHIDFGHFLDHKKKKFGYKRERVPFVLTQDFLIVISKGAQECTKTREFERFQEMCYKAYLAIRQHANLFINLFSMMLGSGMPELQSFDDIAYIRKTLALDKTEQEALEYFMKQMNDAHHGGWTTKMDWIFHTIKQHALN
Test: Inhibition of human full length p110alpha (1 to 1068 residues) expressed in baculovirus-infected Sf21 cells by ADP-Hunter Plus assay
Conditions: not given

IC50 | Compound
0.0025 µM | COc1ncc2cc1NS(=O)(=O)c1cccc(c1)C(=O)NCc1cccc(c1)-c1ncnc3ccc-2cc13

Target: Voltage-gated inwardly rectifying potassium channel KCNH2 (Homo sapiens, UniProt Q12809)
Sequence (Q12809 whole entry): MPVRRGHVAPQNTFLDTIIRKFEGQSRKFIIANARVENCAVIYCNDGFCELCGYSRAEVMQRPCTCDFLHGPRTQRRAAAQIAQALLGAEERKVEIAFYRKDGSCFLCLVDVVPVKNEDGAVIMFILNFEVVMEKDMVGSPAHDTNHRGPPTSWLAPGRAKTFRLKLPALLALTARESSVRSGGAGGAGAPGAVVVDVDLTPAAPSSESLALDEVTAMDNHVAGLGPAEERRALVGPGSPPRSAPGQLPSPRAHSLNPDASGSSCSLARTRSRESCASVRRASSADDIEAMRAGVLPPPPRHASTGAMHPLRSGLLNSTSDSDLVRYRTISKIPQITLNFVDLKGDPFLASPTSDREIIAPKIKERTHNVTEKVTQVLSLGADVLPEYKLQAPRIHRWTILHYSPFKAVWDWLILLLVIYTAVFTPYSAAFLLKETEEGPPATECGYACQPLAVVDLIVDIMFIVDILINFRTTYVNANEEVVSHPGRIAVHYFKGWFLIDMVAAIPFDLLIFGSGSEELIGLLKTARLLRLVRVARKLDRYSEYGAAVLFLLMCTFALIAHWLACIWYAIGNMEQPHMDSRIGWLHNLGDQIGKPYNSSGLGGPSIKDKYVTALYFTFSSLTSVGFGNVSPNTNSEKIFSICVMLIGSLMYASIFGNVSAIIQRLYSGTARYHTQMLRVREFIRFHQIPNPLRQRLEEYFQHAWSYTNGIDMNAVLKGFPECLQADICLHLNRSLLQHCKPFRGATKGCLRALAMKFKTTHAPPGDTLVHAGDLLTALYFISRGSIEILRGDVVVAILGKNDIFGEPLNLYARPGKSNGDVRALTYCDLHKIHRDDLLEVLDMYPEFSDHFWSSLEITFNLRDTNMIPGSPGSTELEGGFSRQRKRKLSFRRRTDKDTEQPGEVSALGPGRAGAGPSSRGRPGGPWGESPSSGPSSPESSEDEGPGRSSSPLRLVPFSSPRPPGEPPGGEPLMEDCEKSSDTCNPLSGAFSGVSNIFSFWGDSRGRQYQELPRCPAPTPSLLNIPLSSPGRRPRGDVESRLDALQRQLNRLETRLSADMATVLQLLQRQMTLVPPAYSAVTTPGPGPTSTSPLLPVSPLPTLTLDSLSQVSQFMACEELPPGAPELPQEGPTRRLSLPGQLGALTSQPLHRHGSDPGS
Test: Inhibition of human ERG by fluorescence polarization assay
Conditions: not given
How it was run: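 Predictor h-ERG membrane preparations (sonicated) incubated with test compound dilutions and fluorescent tracer (working 4X tracer at 4 nM) at room temperature for ≥1 h. Read-out by fluorescence polarization, ex 530/25, em 590/35.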

Compound | IC50
COc1ncc2cc1NS(=O)(=O)c1cccc(c1)C(=O)NCc1cccc(c1)-c1ncnc3ccc-2cc13 | > 30 µM

Target: T1, Cytochrome P450 1A2 (Homo sapiens, UniProt P05177)
T1 sequence (P05177 whole entry): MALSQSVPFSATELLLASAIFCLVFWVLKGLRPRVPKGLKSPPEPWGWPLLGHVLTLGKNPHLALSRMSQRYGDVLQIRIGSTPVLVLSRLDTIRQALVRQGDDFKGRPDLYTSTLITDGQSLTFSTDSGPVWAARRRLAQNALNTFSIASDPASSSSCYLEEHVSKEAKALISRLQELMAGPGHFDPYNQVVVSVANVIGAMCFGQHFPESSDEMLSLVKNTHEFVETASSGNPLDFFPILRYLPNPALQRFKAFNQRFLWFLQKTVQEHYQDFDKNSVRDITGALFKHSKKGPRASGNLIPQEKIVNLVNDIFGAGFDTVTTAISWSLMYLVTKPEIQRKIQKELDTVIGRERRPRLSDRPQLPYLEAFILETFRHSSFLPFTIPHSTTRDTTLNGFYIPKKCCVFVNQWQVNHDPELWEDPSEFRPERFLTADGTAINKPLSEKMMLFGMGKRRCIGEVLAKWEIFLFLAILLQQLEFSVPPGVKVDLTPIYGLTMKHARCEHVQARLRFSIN
Test: Inhibition of CYP1A2 (unknown origin) using Luciferin-ME as substrate at 10 uM preincubated with enzyme and substrate for 5 mins followed by addition of NADPH regeneration system and measured after 60 mins by luminescence method
Format: ADME
Conditions: not given
How it was run: (§2)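 P450-Glo luminescence assays with these substrates: Luciferin-ME (CYP1A2), Luciferin-PPXE (CYP3A4), Luciferin-H (CYP2C9), LuciferinH-EG (CYP2C19), Luciferin-ME-EG (CYP2D6). Compounds run in 1/3 serial dilutions from 10 µM in 0.5% DMSO with enzyme and substrate. After 5 min preincubation, NADPH regeneration reagent added; 60 min at 37 °C, then detection reagent for 30 min. Background subtracted.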

IC50 | Compound
> 30 µM | COc1ncc2cc1NS(=O)(=O)c1cccc(c1)C(=O)NCc1cccc(c1)-c1ncnc3ccc-2cc13

Target: Cytochrome P450 2C19 (Homo sapiens, UniProt P33261)
Sequence (P33261 whole entry): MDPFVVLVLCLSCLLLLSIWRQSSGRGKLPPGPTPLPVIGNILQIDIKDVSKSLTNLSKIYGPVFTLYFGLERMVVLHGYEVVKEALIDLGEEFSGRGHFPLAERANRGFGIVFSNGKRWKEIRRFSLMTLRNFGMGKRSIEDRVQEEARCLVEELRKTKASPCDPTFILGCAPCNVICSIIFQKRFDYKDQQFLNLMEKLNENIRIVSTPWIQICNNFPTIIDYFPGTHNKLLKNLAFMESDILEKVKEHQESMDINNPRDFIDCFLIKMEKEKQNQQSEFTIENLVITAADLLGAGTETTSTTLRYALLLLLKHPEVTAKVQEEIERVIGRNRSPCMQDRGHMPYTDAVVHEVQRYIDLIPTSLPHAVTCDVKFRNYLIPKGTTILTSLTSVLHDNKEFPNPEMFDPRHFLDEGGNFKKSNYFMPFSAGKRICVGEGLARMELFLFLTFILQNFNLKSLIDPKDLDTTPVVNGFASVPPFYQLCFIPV
Test: Inhibition of CYP2C19 (unknown origin) using LuciferinH-EG as substrate at 10 uM preincubated with enzyme and substrate for 5 mins followed by addition of NADPH regeneration system and measured after 60 mins by luminescence method
Format: ADME
Conditions: not given
How it was run: as §2

IC50 | Compound
> 30 µM | COc1ncc2cc1NS(=O)(=O)c1cccc(c1)C(=O)NCc1cccc(c1)-c1ncnc3ccc-2cc13

Target: Cytochrome P450 3A4 (Homo sapiens, UniProt P08684)
Sequence (P08684 whole entry): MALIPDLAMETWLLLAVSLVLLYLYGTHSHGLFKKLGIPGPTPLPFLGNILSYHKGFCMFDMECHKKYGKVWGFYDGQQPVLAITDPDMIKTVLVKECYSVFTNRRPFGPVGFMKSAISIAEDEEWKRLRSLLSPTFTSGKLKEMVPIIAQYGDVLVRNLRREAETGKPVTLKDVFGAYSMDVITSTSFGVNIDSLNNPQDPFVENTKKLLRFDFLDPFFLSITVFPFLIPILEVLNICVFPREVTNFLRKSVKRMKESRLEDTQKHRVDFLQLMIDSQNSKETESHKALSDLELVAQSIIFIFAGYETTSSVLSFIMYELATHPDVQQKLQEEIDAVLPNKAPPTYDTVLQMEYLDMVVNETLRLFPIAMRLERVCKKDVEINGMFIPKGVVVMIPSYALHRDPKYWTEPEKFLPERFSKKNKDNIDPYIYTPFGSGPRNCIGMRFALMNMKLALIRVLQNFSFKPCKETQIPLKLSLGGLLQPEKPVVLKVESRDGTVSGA
Test: Inhibition of CYP3A4 (unknown origin) using Luciferin-PPXE as substrate at 10 uM preincubated with enzyme and substrate for 5 mins followed by addition of NADPH regeneration system and measured after 60 mins by luminescence method
Format: ADME
Conditions: not given
How it was run: as §2

IC50 | Compound
> 30 µM | COc1ncc2cc1NS(=O)(=O)c1cccc(c1)C(=O)NCc1cccc(c1)-c1ncnc3ccc-2cc13

Tested on: not listed separately
Test: Metabolic stability in rat liver microsomes assessed as parent compound remaining in presence of NADPH regenerating system at 0.5 uM measured after 15 mins by LC-MS/MS analysis
Format: ADME, Microsome
Conditions: read-out: Stabilty
How it was run: as §1

remaining at 0.25 h, 0.5 µM | Compound
91% | COc1ncc2cc1NS(=O)(=O)c1cccc(c1)C(=O)NCc1cccc(c1)-c1ncnc3ccc-2cc13

Target: Cytochrome P450 2C9 (Homo sapiens, UniProt P11712)
Sequence (P11712 whole entry): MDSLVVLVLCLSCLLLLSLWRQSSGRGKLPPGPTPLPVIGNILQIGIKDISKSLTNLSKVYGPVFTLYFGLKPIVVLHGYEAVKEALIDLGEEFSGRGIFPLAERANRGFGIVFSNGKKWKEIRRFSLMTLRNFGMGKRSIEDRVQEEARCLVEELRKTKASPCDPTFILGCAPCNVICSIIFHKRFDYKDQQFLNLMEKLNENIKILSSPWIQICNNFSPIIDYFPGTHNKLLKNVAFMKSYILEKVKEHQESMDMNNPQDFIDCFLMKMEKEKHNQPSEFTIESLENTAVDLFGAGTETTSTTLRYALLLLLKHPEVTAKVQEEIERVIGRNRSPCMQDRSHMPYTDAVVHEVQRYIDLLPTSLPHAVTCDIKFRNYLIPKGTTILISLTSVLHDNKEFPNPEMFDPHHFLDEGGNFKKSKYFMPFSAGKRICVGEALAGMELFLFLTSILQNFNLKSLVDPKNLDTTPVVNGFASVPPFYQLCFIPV
Test: Inhibition of CYP2C9 (unknown origin) using Luciferin-H as substrate at 10 uM preincubated with enzyme and substrate for 5 mins followed by addition of NADPH regeneration system and measured after 60 mins by luminescence method
Format: ADME
Conditions: not given
How it was run: as §2

IC50 | Compound
> 30 µM | COc1ncc2cc1NS(=O)(=O)c1cccc(c1)C(=O)NCc1cccc(c1)-c1ncnc3ccc-2cc13

Tested on: not listed separately
Test: Metabolic stability in mouse liver microsomes assessed as parent compound remaining in presence of NADPH regenerating system at 0.5 uM measured after 15 mins by LC-MS/MS analysis
Format: ADME, Microsome
Conditions: read-out: Stabilty
How it was run: as §1

remaining at 0.25 h, 0.5 µM | Compound
74% | COc1ncc2cc1NS(=O)(=O)c1cccc(c1)C(=O)NCc1cccc(c1)-c1ncnc3ccc-2cc13

Target: Cytochrome P450 2D6 (Homo sapiens, UniProt P10635)
Sequence (P10635 whole entry): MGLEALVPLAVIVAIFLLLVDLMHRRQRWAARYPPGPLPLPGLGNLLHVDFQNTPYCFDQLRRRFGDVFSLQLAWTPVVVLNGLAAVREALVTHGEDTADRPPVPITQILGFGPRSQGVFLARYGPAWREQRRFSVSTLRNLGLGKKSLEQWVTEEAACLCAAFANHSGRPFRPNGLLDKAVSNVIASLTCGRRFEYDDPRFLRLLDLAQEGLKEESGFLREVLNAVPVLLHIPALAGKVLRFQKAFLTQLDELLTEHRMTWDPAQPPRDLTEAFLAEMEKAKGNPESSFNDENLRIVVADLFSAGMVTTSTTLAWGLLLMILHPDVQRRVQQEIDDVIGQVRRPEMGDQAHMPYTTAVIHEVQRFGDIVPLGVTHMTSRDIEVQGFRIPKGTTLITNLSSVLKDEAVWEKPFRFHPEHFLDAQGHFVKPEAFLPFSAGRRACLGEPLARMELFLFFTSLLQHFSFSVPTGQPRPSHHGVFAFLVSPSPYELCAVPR
Test: Inhibition of CYP2D6 (unknown origin) using Luciferin-ME-EG as substrate at 10 uM preincubated with enzyme and substrate for 5 mins followed by addition of NADPH regeneration system and measured after 60 mins by luminescence method
Format: ADME
Conditions: not given
How it was run: as §2

IC50 | Compound
> 30 µM | COc1ncc2cc1NS(=O)(=O)c1cccc(c1)C(=O)NCc1cccc(c1)-c1ncnc3ccc-2cc13

Tested on: not listed separately
Test: Inhibition of PI3K/mTOR in human U2OS cells assessed as inhibition of AKT1 phosphorylation at Ser473 residue by C-ELISA
Format: cell-based
Conditions: not given
How it was run: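 U2OS osteosarcoma cells grown in 0.1% FBS and serum-stimulated. Endogenous phospho-AKT1 Ser473 quantified by cell-based ELISA with chemiluminescent substrate. Signal plotted against inhibitor concentration and fitted to a sigmoid dose-response curve.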

EC50 | Compound
0.0479 µM | COc1ncc2cc1NS(=O)(=O)c1cccc(c1)C(=O)NCc1cccc(c1)-c1ncnc3ccc-2cc13
